Hep lipid drop – hepatic lipid droplet formation modulation; AML12 mouse hepatocytes, oleate lipid droplets, BODIPY imaging; inhibition, % at 6.5 µM; hit rate 0.4% among 240,000; AID 1656;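 active means lipid droplet intensity inhibited by at least 50%, with more than 500 cells counted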
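Material: mouse AML12 hepatocyte cell line, fixed after treatment; Timing: compound with oleate, overnight; Technique: high-content imaging of BODIPY-stained droplets and DAPI nuclei; Probe or stimulus: oleate, 100 µM final; Dosing: compound at 6.5 µM only.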
AHR act – human AHR activation; AID 2796; hit rate 2.5% among 320,000; activation, % at 5 µM; P35869; AHR-responsive luciferase reporter cells, luminescence; in the data active means activation above about 47%;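 further: 0% = vehicle wells and 100% = reference agonist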
Target sequence (P35869 whole entry, looked up): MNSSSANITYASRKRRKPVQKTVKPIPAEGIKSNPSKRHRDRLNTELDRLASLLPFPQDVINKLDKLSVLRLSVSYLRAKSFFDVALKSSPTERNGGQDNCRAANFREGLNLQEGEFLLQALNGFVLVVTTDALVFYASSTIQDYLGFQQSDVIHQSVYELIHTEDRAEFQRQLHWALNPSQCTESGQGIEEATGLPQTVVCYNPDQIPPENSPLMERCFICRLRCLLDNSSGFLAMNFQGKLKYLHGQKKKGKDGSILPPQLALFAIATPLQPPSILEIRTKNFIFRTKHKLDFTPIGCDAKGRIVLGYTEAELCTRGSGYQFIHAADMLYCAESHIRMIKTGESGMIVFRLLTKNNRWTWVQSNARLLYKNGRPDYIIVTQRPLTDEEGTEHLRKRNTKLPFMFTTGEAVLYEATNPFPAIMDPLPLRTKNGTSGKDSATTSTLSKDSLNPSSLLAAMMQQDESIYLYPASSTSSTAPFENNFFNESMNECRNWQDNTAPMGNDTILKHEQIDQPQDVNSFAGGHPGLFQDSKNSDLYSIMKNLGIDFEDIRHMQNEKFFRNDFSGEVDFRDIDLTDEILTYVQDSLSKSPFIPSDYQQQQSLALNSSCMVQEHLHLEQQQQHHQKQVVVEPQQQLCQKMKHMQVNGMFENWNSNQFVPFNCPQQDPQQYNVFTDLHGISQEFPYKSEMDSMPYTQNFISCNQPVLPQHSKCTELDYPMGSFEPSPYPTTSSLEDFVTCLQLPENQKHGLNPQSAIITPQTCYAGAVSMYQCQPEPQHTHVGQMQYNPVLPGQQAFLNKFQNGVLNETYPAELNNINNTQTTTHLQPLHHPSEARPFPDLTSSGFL
SR-BI DiI inh – mouse SR-BI HDL lipid transfer inhibition; hit rate 0.96% among 320,000; inhibition, % at 12.5 µM; ldlA[mSR-BI] CHO cells, DiI-HDL uptake fluorescence, 3 h; Q61009; AID 488896;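 active means mean replicate inhibition of at least 70% and a set share of replicates each scoring 70 or more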;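 further: 0% = median of neutral control wells and 100% = median of positive control wells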
SMARCA2 act – increases SMARCA2 function in MMTV reporter cells; MG213 cells, MMTV-luciferase reporter, dexamethasone, overnight; activation, % at 9.1 µM; hit rate 1% among 370,000; in the data active means activation above about 7.8%;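 further: 0% = vehicle wells and 100% = reference activator wells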
SR-BI uptake up – SR-BI HDL lipid transfer activation; hit rate 0.096% among 320,000; activation, % at 12.5 µM; CHO ldlA[mSR-BI] cells, DiI-HDL uptake fluorescence, 3 h; 100 = double the neutral-control signal;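 active means mean replicate activation of at least 60% and every replicate at or above 60%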;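 further: 0% = median plate neutral-control signal and 100% = twice that signal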
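material = CHO ldlA[mSR-BI] cells | medium = Ham's F12 with 0.5% BSA, HEPES 25 mM, pH 7.4 | reagent = fluorescent DiI-HDL, 10 µg/mL final | compound dosing = single-point compound dose | incubation = 3 h, 37 °C | measured by = bottom-read fluorescence, 550/595 nm | measure = HDL uptake via cellular fluorescence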
CR mimetic SO – yeast age-related superoxide inhibition as caloric restriction mimetic; S. cerevisiae aged cells, superoxide DHE fluorescence; hits give low values; superoxide response (% of plate mean), % at 10 µM; hit rate 0.18% among 330,000;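 active means superoxide response under a set limit, about three screen SD below normal, cut at about 65% in these data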;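 further: yeast aged for seven days with compound at 30 °C before DHE staining; 100% = average MFI of all compound-treated wells on the plate with controls excluded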
SMARCA2 conf – confirmation of SMARCA2 (BRM) function activators. activation, % at 9.1 µM. shares compounds with SMARCA2 act. MG213 cells, MMTV-luciferase with dexamethasone, luminescence, overnight; MG213 cells expressing E1A, Rb sequestered; DMSO wells 0%, reference activator 100%. AID 652260. hit rate 30% among 3,500;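 active means activation above its plate's cutoff, the mean activation of tested wells plus 3 SD, cut at about 7.9% in these data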
GAL4-VP16 Luc – activates GAL4-VP16 luciferase, flagging SMARCA2 activator hits; activation, % at 9.1 µM; shares compounds with SMARCA2 act; hit rate 41% among 3,500; HEK293 GAL4-VP16 pG5luc reporter, luciferase luminescence; scaled: DMSO wells 0%, SAHA wells 100%;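 active means activation above the solvent-only control well mean plus 3 SD, averaged across control plates, cut at about 5.2% in these data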
An asterisk follows results filed as active; i = inactive; . = no result given. Shown are actives, neighbours in structure and some others; about 4.3% of the full set was active somewhere.

SMILES	Hep lipid drop	AHR act	SR-BI DiI inh	SMARCA2 act	SR-BI uptake up	CR mimetic SO	SMARCA2 conf	GAL4-VP16 Luc
COc1ccccc1OCC(=O)Nc1ccc(N2CCCCC2)cc1	-8.5	2.8	40.0	3.0	-39.9	135.8	.	.
CCn1c2ccccc2c2cc(NC(=O)COC(=O)c3cc(F)ccc3F)ccc21	.	.	.	-1.3	.	.	.	.
Oc1cccc(Nc2ncnc3c2oc2ccccc23)c1	-5.1	0.4	1.2	8.3*	-1.2	102.2	12.3*	9.1*
Cc1cc(N2CCNC[C@@H]2C)ccc1N1CCS(=O)(=O)CC1	.	.	.	-1.3	.	.	.	.
C/C=C/c1ccc(OCC(=O)OCc2csc(Nc3ccc(C)cc3)n2)c(OC)c1	14.8	7.5	8.8	2.1	-8.8	92.9	.	.
Cc1ccc(CNc2nc3ccccc3n2C)cc1	.	25.7	-6.8	5.8	6.8	97.2	.	.
COc1ncnc2c1oc1ccccc12	1.9	11.4	-25.0	11.6*	25.0	85.4	13.4*	6.0*
COc1ccc(CNC(=O)COc2cc3c(c4oc(=O)cc(C)c24)CCC(C)(C)O3)cc1	.	6.1	40.4	1.0	-40.4	86.6	.	.
Cc1occc1C(=O)N/N=C/C1=C(N2CCOCC2)C(=C\c2ccc(Cl)cc2Cl)/CC1	19.2	-0.1	77.1*	12.5*	-77.1	78.2	1.9	0.5
O=[N+]([O-])c1ccccc1N/N=C/c1cc2ccccc2nc1Cl	0.0	22.5	-0.1	8.2*	0.1	96.8	11.0*	5.3*
Cc1cccc(Nc2nc(N)nc(-c3oc4ccccc4c3C)n2)c1	32.4	-6.5	12.4	3.4	-12.4	89.8	.	.
O=C1CCc2cc(S(=O)(=O)N3CCN(c4ccccc4Cl)CC3)ccc2N1	.	.	.	1.0	.	.	.	.
FC(F)(F)c1cccc(-c2cc3nc(NCCCn4ccnc4)ccn3n2)c1	.	.	.	1.0	.	.	.	.
CCC1CCCCN1CCCNC(=O)c1ccc2nc(N3CCCCC3)sc2c1 (stereo unspecified)	-1.3	0.4	17.5	2.9	-17.5	96.4	.	.
Cc1c(NC(=O)C2CC(c3c(F)cccc3Cl)=NO2)c(=O)n(-c2ccccc2)n1C (stereo unspecified)	1.4	-0.2	-20.7	8.4*	20.7	i	0.2	-0.6
COc1ccc(C2NC(=O)NC(C)=C2C(=O)OCc2ccccc2)cc1 (stereo unspecified)	-1.0	-1.7	-10.5	13.6*	10.5	106.3	4.3	0.6
Cc1ccc(NC(=O)COC(=O)C2CCC(=O)N2)c([N+](=O)[O-])c1 (stereo unspecified)	6.7	1.7	-2.2	12.6*	2.2	126.3	-2.0	0.8
COc1cc2c(cc1NC(=O)c1ccccc1F)CCCC2	8.5	19.1	69.1	9.3*	-69.1	106.4	4.4	7.6*
Cc1cccc(N2CCN(C(=O)c3nn(C)c4c3CS(=O)(=O)c3ccccc3-4)CC2)c1C	24.5	1.3	33.8	10.2*	-33.8	104.4	-2.1	0.3
COc1ccc(/C=C2\Sc3ccc(C(=O)N4CCCC4)cc3N(C)C2=O)cc1OC	-24.9	1.4	68.0	.	-68.0	104.1	.	.
COc1cccc(C2=NNC(=NCc3ccccc3)SC2)c1	-24.2	1.1	10.5	-0.9	-10.5	94.8	.	.
COC(=O)[C@]12C[C@H](CC(=O)N3CCCCC3)C(=O)N(Cc3ccco3)C1=C[C@H](C1CCCC1)O[C@@H]2C	.	.	.	-0.1	.	.	.	.
C/C(=N/NC(=O)c1ccco1)c1cccc(NC(=O)c2ccc(C)o2)c1	.	9.1	6.6	8.8*	-6.6	112.6	-0.6	2.8
O=C(c1ccccc1)c1cnc(-c2ccc(Cl)cc2)s1	.	-0.8	13.6	14.3*	-13.6	94.4	6.3	6.9*
COc1cc(C(=O)NCC(=O)NCCCSc2ccccc2)cc(OC)c1OC	.	1.5	10.0	8.0*	-10.0	110.7	0.1	-0.3
SMILES	Hep lipid drop	AHR act	SR-BI DiI inh	SMARCA2 act	SR-BI uptake up	CR mimetic SO	SMARCA2 conf	GAL4-VP16 Luc
Cc1ccccc1OCC(=O)Nc1cccc(N(C)S(C)(=O)=O)c1	-3.1	7.4	-23.0	0.8	23.0	102.5	.	.
N#Cc1c2n(c3c(=O)[nH]cnc13)CCCC2	.	0.9	-14.0	9.3*	14.0	102.4	-4.8	-0.7
CCC(C)c1ccc(N(C(=O)c2ccco2)C(C(=O)NC2CCCC2)c2cccnc2)cc1 (stereo unspecified)	-1.7	12.8	.	8.1*	.	102.0	3.8	5.2*
Cc1nn(CC(=O)Nc2ccccc2C(F)(F)F)c(=O)c2cccn12	-8.7	6.9	-9.9	-1.7	.	103.6	.	.
Cc1ccc(S(=O)(=O)N/N=C\c2ccc(Cl)c([N+](=O)[O-])c2)cc1	-4.8	-4.2	-34.8	10.9*	34.8	65.9	0.7	-0.5
O=C(Nc1ccc(F)cc1)OCc1cn(Cc2ccccc2Cl)nn1	.	.	.	0.9	.	.	.	.
O=C(NCCc1ccccc1)OCc1cn(Cc2ccccc2F)nn1	.	.	.	-1.1	.	.	.	.
COc1ccc(C(=O)OCCN2CCN(C3CN(Cc4cn(Cc5cccc(C)c5)nn4)S(=O)(=O)C3)CC2)cc1OC (stereo unspecified)	.	.	.	-2.2	.	.	.	.
CCCCn1c(=N)n(CC(=O)c2ccc(OC)cc2)c2ccccc21	-26.2	28.0	.	9.4*	.	88.8	19.8*	-1.6
O=C(COC(=O)c1ccc(S(=O)(=O)Nc2ccccc2)cc1)NC1CCCC1	-1.1	-1.2	0.0	2.7	0.0	117.4	.	.
CCOc1ccc2nc(NC(=O)COC)sc2c1	-1.2	10.8	33.4	8.0*	-33.4	102.3	14.8*	12.8*
O=c1/c(=C/c2ccc([N+](=O)[O-])cc2)sc2n1CCCN=2	.	-5.9	19.9	8.7*	-19.9	91.3	11.5*	12.6*
O=C(N/N=C/C(Br)=C/c1ccccc1)c1ccccc1F	6.6	17.1	4.4	12.9*	-4.4	114.3	11.2*	12.0*
O=C(NCc1ccccc1)c1cc(-n2cnnc2)ccc1Cl	-6.7	0.8	7.2	0.9	-7.2	95.8	.	.
O=C(Nc1nc(-c2nc3ccccc3s2)cs1)c1ccco1	-1.4	16.1	-8.6	12.2*	8.6	111.7	9.5*	8.3*
CC(C)Sc1ncnc2c1oc1ccccc12	.	9.0	9.6	-0.4	-9.6	96.1	.	.
O=C(c1cc(COc2c(F)cccc2F)on1)N1C[C@H]2CC[C@H]1C2	4.7	5.4	-17.8	10.0*	17.8	94.9	11.2*	11.2*
Cc1c(C)n(CCc2ccccc2)c2ncnc(NN)c12	-30.9	18.9	46.5	-1.8	-46.5	77.3	.	.
COc1ccc(/C(C)=N/Nc2ccc(C(=O)O)cc2)c(OC)c1	14.3	-1.0	0.7	4.4	-0.7	107.5	.	.
N=c1n(Cc2ccc(Cl)cc2)c2ccccc2n1CC(O)COc1ccccc1 (stereo unspecified)	-13.9	5.5	35.1	-6.3	-35.1	106.7	.	.

From PubChem
